Measurements published in ChEMBL document CHEMBL1153444, “Discovery of dual inhibitors targeting both HIV-1 capsid and human cyclophilin A to inhibit the assembly and uncoating of the viral capsid” (Bioorg Med Chem, 2009).

Tests used:
[1] = tested on: Simian immunodeficiency virus; test: Antiviral activity against SIV in human CEM cells assessed as inhibition of virus-induced cytopathogenicity; format: functional, organism-based, CCRF-CEM; conditions: ccrf-cem
How it was run: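 SIV syncytium assay in CEM174 cells (2 × 10⁵ cells/ml) infected with 100 TCID₅₀ SIV per well alongside serial compound dilutions. Cultures were kept 5 days at 37 °C in humidified 5% CO₂, then giant-cell formation was scored microscopically. EC₅₀ is the concentration protecting cells from SIV cytopathogenicity by 50%.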

[2] = tested on: Simian immunodeficiency virus; test: Antiviral activity against SIV in human CEM cells assessed as inhibition of virus-induced cytopathogenicity at 10 uM; format: functional, CCRF-CEM; design: scale not given: the % may be the effect or the level left

C/C=C/C[C@@H](C)[C@@H](O)[C@H]1C(=O)N[C@@H](CC)C(=O)N(C)CC(=O)N(C)[C@@H](CC(C)C)C(=O)N[C@@H](C(C)C)C(=O)N(C)[C@@H](CC(C)C)C(=O)N[C@@H](C)C(=O)N[C@H](C)C(=O)N(C)[C@@H](CC(C)C)C(=O)N(C)[C@@H](CC(C)C)C(=O)N(C)[C@@H](C(C)C)C(=O)N1C [CYCLOSPORINE] was tested, and the EC50 [1] was “Not Active” and the Activity [2] was under 10%.
